Legend:
CCRF-CEM [1] = experiment: Concentration required for the 50% inhibition of growth of CCRF-CEM human leukemia cells in culture; type: functional, cell-based
How it was run: (§1)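 10^5 mycoplasma-free L1210 or CCRF-CEM cells grown 48 h in RPMI 1640 with 10% fetal calf serum containing compound, then counted. Value is concentration giving 50% growth inhibition. Compounds were purified by preparative TLC until no FUrd was detectable by HPLC. Highest concentration noted was 10^-4 M.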

L1210 [2] = experiment: Concentration required for the 50% inhibition of growth of L1210 mouse leukemia cells in culture; type: functional, cell-based; how it was run: as §1
L1210 [3] = experiment: Antitumor activity against L1210 leukemia cells in mice at a dose of 100 mg/kg (ip) expressed as change in the body weight after 7 days; type: functional, Mus musculus
How it was run: (§2)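 Female DBA/2 mice (18–22 g), groups of five, implanted ip with 10^5 L1210 cells on day 0. Compound in PBS given ip (0.2 mL) once daily days 1–5. Controls got PBS. Mice weighed on days 1 and 7. Weight change expressed as percentage of initial weight.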

L1210 [4] = experiment: Antitumor activity against L1210 leukemia cells in mice at a dose of 150 mg/kg (ip) expressed as change in the body weight after 7 days; type: functional, Mus musculus; how it was run: as §2
L1210 [5] = experiment: Antitumor activity against L1210 leukemia cells in mice at a dose of 250 mg/kg (ip) expressed as change in the body weight after 7 days; type: functional, Mus musculus; how it was run: as §2
Mus musculus [6] = experiment: Percent increase in life span(ILS) was measured in mice at a dose of 100 mg/kg; type: functional
How it was run: (§3)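 Female DBA/2 mice (18–22 g), groups of five, implanted ip on day 0 with 10^5 L1210 leukemia cells. Compound dissolved in PBS and given ip daily on days 1–5 (q.d. 1–5). Controls received PBS. Mice were weighed on days 1 and 7. Read-outs were mean mortality and percent increase in life span.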

Mus musculus [7] = experiment: Percent increase in life span(ILS) was measured in mice at a dose of 150 mg/kg; type: functional; how it was run: as §3
Mus musculus [8] = experiment: Percent increase in life span(ILS) was measured in mice at a dose of 250 mg/kg; type: functional; how it was run: as §3
Mus musculus [9] = experiment: Mortality rate was measured at a dose of 100 mg/kg; type: functional; how it was run: as §3
Mus musculus [10] = experiment: Mortality rate was measured at a dose of 150 mg/kg; type: functional; how it was run: as §3
Mus musculus [11] = experiment: Mortality rate was measured at a dose of 250 mg/kg; type: functional; how it was run: as §3
CCRF-CEM [12] = experiment: Concentration required for the 50% inhibition of growth of CCRF-CEM human leukemia cells in culture; No growth inhibition was observed at a concentration of 10^-4 M; type: functional, cell-based; how it was run: as §1
L1210 [13] = experiment: Concentration required for the 50% inhibition of growth of L1210 mouse leukemia cells in culture; No growth inhibition was observed at a concentration of 10^-4 M; type: functional, cell-based; how it was run: as §1

Structure (SMILES)	IC50 (CCRF-CEM [1])	IC50 (L1210 [2])	Change of body weight (L1210 [3])	Change of body weight (L1210 [4])	Change of body weight (L1210 [5])	ILS at 100 mg/kg (Mus musculus [6])	ILS at 150 mg/kg (Mus musculus [7])	ILS at 250 mg/kg (Mus musculus [8])	Mean survival time (Mus musculus [9])	Mean day of death (Mus musculus [10])	Mean day of death (Mus musculus [11])	IC50 (CCRF-CEM [12])	IC50 (L1210 [13])
[N-]=[N+]=NC[C@H]1OC(n2cc(F)c(=O)[nH]c2=O)[C@H](O)[C@@H]1O (some centres not stated)	350 µM	170 µM											
O=c1[nH]c(=O)n(C2O[C@H](CCl)[C@@H](O)[C@H]2O)cc1F (some centres not stated)		3.4 µM	-0.8%	-3.5%	-4.6%	47%	51%	64%	15.6 days	16 days	17.4 days		
Cc1ccc(S(=O)(=O)OC[C@H]2OC(n3cc(F)c(=O)[nH]c3=O)[C@H](O)[C@@H]2O)cc1 (some centres not stated)	1.8 µM	0.46 µM											
O=c1[nH]c(=O)n(C2O[C@H](CO[N+](=O)[O-])[C@@H](O)[C@H]2O)cc1F (some centres not stated)												No inhibition	No inhibition
O=c1[nH]c(=O)n(C2O[C@H](CF)[C@@H](O)[C@H]2O)cc1F (some centres not stated)	140 µM	29 µM	-5.6%	0.9%	2.3%	32%	30%	58%	14 days	13.8 days	16.8 days		
CS(=O)(=O)OC[C@H]1OC(n2cc(F)c(=O)[nH]c2=O)[C@H](O)[C@@H]1O (some centres not stated)	0.66 µM	0.32 µM	0%	1.3%	-1.7%	26%	40%	58%	13.4 days	14.8 days	16.8 days		
O=c1[nH]c(=O)n(C2O[C@H](CI)[C@@H](O)[C@H]2O)cc1F (some centres not stated)	27 µM	5 µM	0%										
NC[C@H]1OC(n2cc(F)c(=O)[nH]c2=O)[C@H](O)[C@@H]1O (some centres not stated)	49 µM	8.7 µM	1.8%	-5.5%	-0.9%	17%	19%	28%	12.4 days	12.8 days	13.6 days		
O=c1[nH]c(=O)n(C2O[C@H](CBr)[C@@H](O)[C@H]2O)cc1F (some centres not stated)	3.1 µM	0.8 µM	1.7%		-1.8%	34%	41%	34%	14.2 days	15 days	14.2 days		
O=c1[nH]c(=O)n([C@@H]2O[C@H](CO)[C@@H](O)[C@H]2O)cc1F [5-FLUOROURIDINE]	0.05 µM	0.005 µM											
C[C@H]1O[C@@H](n2cc(F)c(=O)[nH]c2=O)[C@H](O)[C@@H]1O [DOXIFLURIDINE]	22 µM	3.6 µM	5.7%	4.8%	0%	8%	13%	20%	11.4 days	12 days	12.8 days		
O=c1[nH]cc(F)c(=O)[nH]1 [FLUOROURACIL]	5 µM	0.5 µM											
